# Experiments:
# [1] = system: Mycobacterium tuberculosis; experiment: Antitubercular activity against Mycobacterium tuberculosis H37Rv assessed as growth inhibition after […] by agar microdilution method; type: functional
# [2] = Cytotoxicity against African green monkey Vero cells after 24 hrs by MTS assay; type: cell-based; details: chlorocebus sabaeus
# [3] = Selectivity index, ratio of CC50 for African green monkey Vero cells to MIC for Mycobacterium tuberculosis H37Rv; type: functional
# [4] = Mean residence time in Sprague-Dawley rat at 10 mg/kg, po; type: ADME, organism-based; design: dose 10 mg/kg, route oral; details: in vivo
# Procedure, shortened: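 Male Sprague-Dawley rats were given a single oral dose of 10 mg/kg. Serum concentration-time profiles were followed, and pharmacokinetic parameters, including mean residence time and clearance, were derived from them.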
# Candida parapsilosis = experiment: Antifungal activity against Candida parapsilosis ATCC 22019 assessed as growth inhibition after 24 to 48 hrs by microbroth dilution method; type: functional; details: Lodderomyces parapsilosis
# Procedure, shortened: (§1)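 Broth microdilution susceptibility testing following NCCLS guidelines (reference standard M27-A for yeasts), run against a panel of bacterial and fungal strains.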
# Candida albicans = experiment: Antifungal activity against Candida albicans isolated from patient assessed as growth inhibition after 24 to 48 hrs by microbroth dilution method; type: functional; procedure, shortened: as §1
# Staphylococcus aureus = experiment: Antibacterial activity against Staphylococcus aureus ATCC 25923 assessed as growth inhibition after 24 hrs by microbroth dilution method; type: functional; details: ATCC 25923, 24 h; procedure, shortened: as §1
# Klebsiella pneumoniae = experiment: Antibacterial activity against Klebsiella pneumoniae ATCC 27736 assessed as growth inhibition after 24 hrs by microbroth dilution method; type: functional; details: ATCC 27736, 24 h; procedure, shortened: as §1
# Pseudomonas aeruginosa = experiment: Antibacterial activity against Pseudomonas aeruginosa ATCC BAA427 assessed as growth inhibition after 24 hrs by microbroth dilution method; type: functional; details: ATCC BAA427, 24 h; procedure, shortened: as §1
# Cryptococcus neoformans = experiment: Antifungal activity against Cryptococcus neoformans CDRI isolate assessed as growth inhibition after 24 to 48 hrs by microbroth dilution method; type: functional; procedure, shortened: as §1
# Escherichia coli = experiment: Antibacterial activity against Escherichia coli ATCC 9637 assessed as growth inhibition after 24 hrs by microbroth dilution method; type: functional; details: W; procedure, shortened: as §1
# [5] = system: Trichophyton mentagrophytes; experiment: Antifungal activity against Trichophyton mentagrophytes isolated from patient assessed as growth inhibition after 72 to 96 hrs by microbroth dilution method; type: functional; procedure, shortened: as §1
# Sporothrix schenckii = experiment: Antifungal activity against Sporothrix schenckii isolated from patient assessed as growth inhibition after 72 to 96 hrs by microbroth dilution method; type: functional; procedure, shortened: as §1
# Aspergillus fumigatus = experiment: Antifungal activity against Aspergillus fumigatus isolated from patient assessed as growth inhibition after 72 to 96 hrs by microbroth dilution method; type: functional; procedure, shortened: as §1
smiles,measurement,setting,value
OC(c1ccc(OCc2ccc(OCCN3CCCCC3)cc2)cc1)C1CC1 (stereo not given),MIC,[1],3.12 µg/mL
same,CC50 at 24 h,[2],> 50 µg/mL
same,Selectivity Index,[3],>10
ClCC/C=C/c1ccc(OCc2ccc(OCCN3CCCCC3)cc2)cc1,MIC,[1],4.46 µg/mL
C(=C\c1ccc(OCc2ccccc2)cc1)/CCn1cncn1,MIC,[1],> 25 µg/mL
C(=C\c1ccc(OCc2ccccc2)cc1)/CCSc1nc2ccccc2s1,MRT,[4],6.02 h
C(=C\c1ccc(OCc2ccccc2)cc1)/CCSc1nc2ccccc2[nH]1,MIC,[1],> 25 µg/mL
CCCCSc1nc2ccccc2n1CC/C=C/c1ccc(OCc2ccccc2)cc1,MIC,[1],> 12.5 µg/mL
Clc1ccc(COc2ccc(/C=C/CCn3cnc4ccccc43)cc2)cc1,MIC,[1],6.25 µg/mL
Clc1ccc(COc2ccc(/C=C/CCn3nnc4ccccc43)cc2)cc1,MIC,[1],> 12.5 µg/mL
Brc1ccc(COc2ccc(/C=C/CCn3cncn3)cc2)cc1,MIC,[1],4.78 µg/mL
Cc1cnn(CC/C=C/c2ccc(OCc3ccc(Br)cc3)cc2)c1,MRT,[4],7.17 h
O=[N+]([O-])c1cn(CC/C=C/c2ccc(OCc3ccc(F)cc3)cc2)cn1,MIC,[1],50 µg/mL
COc1ccc(COc2ccc(/C=C/CCSc3nc4ccccc4[nH]3)cc2)cc1,MIC,[1],> 12.5 µg/mL
c1ccc2c(c1)ncn2C(c1ccc(OCc2ccc(OCCN3CCCCC3)cc2)cc1)C1CC1 (stereo not given),MIC,[1],12.5 µg/mL
c1cc(OCCN2CCCCC2)ccc1COc1ccc(C(Nn2cnnc2)C2CC2)cc1 (stereo not given),MIC,[1],50 µg/mL
c1ccc2sc(NC(c3ccc(OCc4ccc(OCCN5CCCCC5)cc4)cc3)C3CC3)nc2c1 (stereo not given),MIC,[1],12.5 µg/mL
c1ccc2sc(SC(c3ccc(OCc4ccc(OCCN5CCCCC5)cc4)cc3)C3CC3)nc2c1 (stereo not given),MIC,Candida parapsilosis,> 50 µg/mL
same,MIC,[1],3.12 µg/mL
same,MIC,Candida albicans,6.25 µg/mL
same,MIC,Staphylococcus aureus,12.5 µg/mL
same,MIC,Klebsiella pneumoniae,> 50 µg/mL
same,MIC,Pseudomonas aeruginosa,> 50 µg/mL
same,MIC,Cryptococcus neoformans,50 µg/mL
same,CC50 at 24 h,[2],100 µg/mL
same,MIC,Escherichia coli,> 50 µg/mL
same,MIC,[5],6.25 µg/mL
same,Selectivity Index,[3],32.2
same,MIC,Sporothrix schenckii,12.5 µg/mL
same,MIC,Aspergillus fumigatus,25 µg/mL
c1ccc2[nH]c(SC(c3ccc(OCc4ccc(OCCN5CCCCC5)cc4)cc3)C3CC3)nc2c1 (stereo not given),MIC,[1],> 50 µg/mL
Fc1ccc2nc(NC(c3ccc(OCc4ccc(OCCN5CCCCC5)cc4)cc3)C3CC3)sc2c1 (stereo not given),MIC,[1],6.25 µg/mL
same,CC50 at 24 h,[2],4.93 µg/mL
same,Selectivity Index,[3],0.78
c1ccc2oc(NC(c3ccc(OCc4ccc(OCCN5CCCCC5)cc4)cc3)C3CC3)nc2c1 (stereo not given),MIC,Candida parapsilosis,50 µg/mL
same,MIC,[1],6.25 µg/mL
same,MIC,Candida albicans,12.5 µg/mL
same,MIC,Staphylococcus aureus,25 µg/mL
same,MIC,Klebsiella pneumoniae,> 50 µg/mL
same,MIC,Pseudomonas aeruginosa,> 50 µg/mL
same,MIC,Cryptococcus neoformans,50 µg/mL
same,CC50 at 24 h,[2],11.7 µg/mL
same,MIC,Escherichia coli,> 50 µg/mL
same,MIC,[5],12.5 µg/mL
same,Selectivity Index,[3],1.87
same,MIC,Sporothrix schenckii,25 µg/mL
same,MIC,Aspergillus fumigatus,> 50 µg/mL
c1ccc(COc2ccc(C(C3CC3)n3cnc4ccccc43)cc2)cc1 (stereo not given),MIC,[1],12.5 µg/mL
c1ccc(COc2ccc(C(C3CC3)n3ccnc3)cc2)cc1 (stereo not given),MIC,[1],12.5 µg/mL
c1ccc(COc2ccc(C(C3CC3)n3cncn3)cc2)cc1 (stereo not given),MIC,[1],> 12.5 µg/mL
c1ccc(COc2ccc(C(Nn3cnnc3)C3CC3)cc2)cc1 (stereo not given),MIC,[1],> 12.5 µg/mL
c1ccc(COc2ccc(C(Nc3nc4ccccc4s3)C3CC3)cc2)cc1 (stereo not given),MRT,[4],7.9 h
O=[N+]([O-])c1cnc(NC(c2ccc(OCc3ccccc3)cc2)C2CC2)s1 (stereo not given),MIC,[1],> 25 µg/mL
Cc1cnn(C(c2ccc(OCc3ccccc3Cl)cc2)C2CC2)c1 (stereo not given),MIC,[1],12.5 µg/mL
Clc1ccc(COc2ccc(C(C3CC3)n3cncn3)cc2)cc1 (stereo not given),MIC,[1],12.5 µg/mL
Brc1ccc(COc2ccc(C(C3CC3)n3cncn3)cc2)cc1 (stereo not given),MIC,[1],25 µg/mL
Cc1cnn(C(c2ccc(OCc3ccc(Br)cc3)cc2)C2CC2)c1 (stereo not given),MIC,[1],> 50 µg/mL
O=[N+]([O-])c1cn(C(c2ccc(OCc3ccc(F)cc3)cc2)C2CC2)cn1 (stereo not given),MIC,[1],12.5 µg/mL
COc1ccc(COc2ccc(C(C3CC3)n3cnc4ccccc43)cc2)cc1 (stereo not given),MIC,[1],> 12.5 µg/mL
COc1ccc(COc2ccc(C(C3CC3)n3ccnc3)cc2)cc1 (stereo not given),MIC,Candida parapsilosis,50 µg/mL
same,MIC,[1],12.5 µg/mL
same,MIC,Candida albicans,25 µg/mL
same,MIC,Staphylococcus aureus,25 µg/mL
same,MIC,Klebsiella pneumoniae,25 µg/mL
same,MIC,Pseudomonas aeruginosa,50 µg/mL
same,MIC,Cryptococcus neoformans,50 µg/mL
same,MIC,Escherichia coli,> 50 µg/mL
same,MIC,[5],3.12 µg/mL
same,MIC,Sporothrix schenckii,3.12 µg/mL
same,MIC,Aspergillus fumigatus,6.25 µg/mL
C(=C\c1ccc(OCc2ccccc2)cc1)/CCn1cnc2ccccc21,MRT,[4],3.22 h
CC1(C)S[C@@H]2[C@H](NC(=O)[C@H](N)c3ccccc3)C(=O)N2[C@H]1C(=O)O [AMPICILLIN],MIC,Staphylococcus aureus,0.04 µg/mL
same,MIC,Klebsiella pneumoniae,50 µg/mL
same,MIC,Pseudomonas aeruginosa,> 50 µg/mL
same,MIC,Escherichia coli,3.12 µg/mL
Clc1ccccc1C(c1ccccc1)(c1ccccc1)n1ccnc1 [CLOTRIMAZOLE],MIC,Candida parapsilosis,1 µg/mL
same,MIC,Candida albicans,0.25 µg/mL
same,MIC,Cryptococcus neoformans,0.25 µg/mL
same,MIC,[5],2 µg/mL
same,MIC,Sporothrix schenckii,4 µg/mL
same,MIC,Aspergillus fumigatus,8 µg/mL
CC[C@@H](CO)NCCN[C@@H](CC)CO [ETHAMBUTOL],MIC,[1],2 µg/mL
OC(Cn1cncn1)(Cn1cncn1)c1ccc(F)cc1F [FLUCONAZOLE],MIC,Candida parapsilosis,0.5 µg/mL
same,MIC,[1],2.83 µg/mL
same,MIC,Candida albicans,1 µg/mL
same,MIC,Cryptococcus neoformans,2 µg/mL
same,MIC,[5],16 µg/mL
same,MIC,Sporothrix schenckii,4 µg/mL
same,MIC,Aspergillus fumigatus,> 32 µg/mL
NNC(=O)c1ccncc1 [ISONIAZID],MIC,[1],0.025 µg/mL
